Measurements from ChEMBL document CHEMBL4665631, “Synthesis and biological evaluation of paclitaxel and vorinostat co-prodrugs for overcoming drug resistance in cancer therapy in vitro” (Bioorg Med Chem, 2019).
Activity calls are given as the source filed them. The rule behind the calls is not given here.

Key:
[1] = Stability in PBS at pH 6 assessed as compound remaining after 24 hrs by HPLC analysis; type: physicochemical; conditions: read-out: Stabilty
Outline: (§1)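 Co-prodrug stock diluted in 10 mM PBS at pH 7.4 or 6.0 and held at 37 °C. Sampled at 0.5, 1, 2, 3, 4, 6, 12 and 24 h. Intact co-prodrug, released PTX and released SAHA resolved by RP-HPLC. Amounts taken from external-standard concentration curves.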

[2] = target: T1, Histone deacetylase (Homo sapiens) (UniProt Q13547+O15379+Q9UBN7+Q92769+Q9UQL6+Q8WUI4+Q9BY41+Q96DB2+P56524+Q9UKV0+Q969S8); test: Inhibition of HDAC in human HCT-116 cells assessed as increase in tubulin acetylation measured after 10 to 24 hrs by Western blot analysis; type: cell-based; conditions: time hrs 10-24
Outline: (§2)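 Cells in logarithmic phase seeded in 6-well plates and cultured overnight. Compound exposure at 37 °C for 10 h and 24 h, with untreated cells as control. Cells lysed in RIPA buffer and lysates boiled. Proteins separated by SDS-PAGE and semidry-transferred to nitrocellulose. Membranes probed with primary antibody overnight at 4 °C, then HRP-conjugated secondary antibody for 1 h at room temperature. Detection by chemiluminescence imaging.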

[3] = Retention time of the compound by HPLC method; type: physicochemical
Outline: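 Reversed-phase HPLC with a gradient of acetonitrile and water, both containing 0.1% formic acid, at 1 mL/min. Gradient ran 5% to 95% acetonitrile over 0–15 min, then held at 95% from 15 to 25 min. Injection volume 50 µL.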

HCT-116 = test: Cytotoxicity against human HCT-116 cells after 72 hrs by SRB assay; type: functional, cell-based; conditions: HCT-116, 72 h
[4] = Half life of compound in PBS buffer at pH 7.4 by HPLC analysis; type: physicochemical; outline: as §1
[5] = Half life in human plasma by HPLC analysis; type: ADME, cell-free
Outline: (§3)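 Co-prodrug diluted into human or mouse plasma and incubated at 37 °C. Sampled at 0.5, 1, 2, 3, 4, 5 and 6 h. Each aliquot quenched with an equal volume of cold acetonitrile and centrifuged. Supernatant analysed by RP-HPLC, with compounds quantified against an external-standard concentration–area curve.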

[6] = target: T1, Histone deacetylase (Homo sapiens); test: Inhibition of HDAC in human MCF7/ADR cells assessed as increase in tubulin acetylation measured after 10 to 24 hrs by Western blot analysis; type: cell-based; conditions: NCI/ADR-RES, time hrs 10-24; outline: as §2
[7] = Half life in mouse plasma by HPLC analysis; type: ADME, cell-free; outline: as §3
NCI/ADR-RES = test: Cytotoxicity against human MCF7/ADR cells after 72 hrs by SRB assay; type: functional, cell-based
[8] = Drug degradation in PBS assessed as SAHA release at pH 7.4 after 48 hrs by HPLC analysis; conditions: buffer, pH 7.4, 48 h
[9] = Drug degradation in PBS assessed as PTX release at pH 7.4 after 48 hrs by HPLC analysis; conditions: buffer, pH 7.4, 48 h
MCF7 = test: Cytotoxicity against human MCF7 cells after 72 hrs by SRB assay; type: functional, cell-based; conditions: MCF7, 72 h
[10] = target: T1, Histone deacetylase (Homo sapiens); test: Inhibition of HDAC in human MCF7 cells assessed as increase in tubulin acetylation measured after 10 to 24 hrs by Western blot analysis; type: cell-based; conditions: time hrs 10-24; outline: as §2

SMILES	remaining at 24 h [1] [%]	inhibition [2]	Retention_time [3] [min]	half-life [4] [min]	half-life [5] [min]	inhibition [6]	half-life [7] [min]	Drug degradation [8] [%]	Drug degradation [9] [%]	inhibition [10]	IC50 (HCT-116) [nM]	IC50 (NCI/ADR-RES) [µM]	IC50 (MCF7) [nM]
CC(=O)O[C@H]1C(=O)[C@@]2(C)[C@H]([C@H](OC(=O)c3ccccc3)[C@]3(O)C[C@H](OC(=O)[C@H](O)[C@@H](NC(=O)c4ccccc4)c4ccccc4)C(C)=C1C3(C)C)[C@]1(OC(C)=O)CO[C@@H]1C[C@@H]2O [PACLITAXEL]		Active	13.81			Active				Active		> 10	< 1.5
O=C(CCCCCCC(=O)Nc1ccccc1)NO [VORINOSTAT]			8.42										

Now from value to molecule, other results behind:

remaining at 24 h [1] [%]	inhibition [2]	Retention_time [3] [min]	half-life [4] [min]	half-life [5] [min]	inhibition [6]	half-life [7] [min]	Drug degradation [8] [%]	Drug degradation [9] [%]	inhibition [10]	SMILES	IC50 (HCT-116) [nM]	IC50 (NCI/ADR-RES) [µM]	IC50 (MCF7) [nM]
> 85	Active	14.62	120	30	Active	30	56.8	50.3	Active	CC(=O)O[C@H]1C(=O)[C@@]2(C)[C@H]([C@H](OC(=O)c3ccccc3)[C@]3(O)C[C@H](OC(=O)[C@H](OC(=O)CNC(=O)ONC(=O)CCCCCCC(=O)Nc4ccccc4)[C@@H](NC(=O)c4ccccc4)c4ccccc4)C(C)=C1C3(C)C)[C@]1(OC(C)=O)CO[C@@H]1C[C@@H]2O	9.55	1.38	1.5
> 85		15.06		30		30				CC(=O)O[C@H]1C(=O)[C@@]2(C)[C@H]([C@H](OC(=O)c3ccccc3)[C@]3(O)C[C@H](OC(=O)[C@H](OC(=O)CCC(=O)ONC(=O)CCCCCCC(=O)Nc4ccccc4)[C@@H](NC(=O)c4ccccc4)c4ccccc4)C(C)=C1C3(C)C)[C@]1(OC(C)=O)CO[C@@H]1C[C@@H]2O	144	4.02	62.4
		13.63								CC(=O)O[C@H]1C(=O)[C@@]2(C)[C@H]([C@H](OC(=O)c3ccccc3)[C@]3(O)C[C@H](OC(=O)[C@H](OC(=O)CCC(=O)O)[C@@H](NC(=O)c4ccccc4)c4ccccc4)C(C)=C1C3(C)C)[C@]1(OC(C)=O)CO[C@@H]1C[C@@H]2O			
